ChEMBL document CHEMBL1151705, “Novel azalides derived from 16-membered macrolides. Part II: Isolation of the linear 9-formylcarboxylic acid and its sequential macrocyclization with an amino alcohol or an azidoamine” (2008)
≈ marks a conversion by molar mass, not a printed value.

Tests used:
Assay type in all cases: functional
Haemophilus influenzae [1] = test: Antimicrobial activity against drug-susceptible Haemophilus influenzae 2 after 20 hrs by agar dilution method; settings: Haemophilus influenzae, 20 h; read-out: MIC
Procedure, shortened: (§1)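 Streptococci, H. influenzae and M. catarrhalis were precultured on blood agar plates. Suspensions of about 10⁶ CFU/ml were inoculated onto sensitivity disk agar supplemented with 5% horse blood and incubated at 37 °C for 20 h. MIC was read as the lowest drug concentration with no visible growth.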

Moraxella catarrhalis [2] = test: Antimicrobial activity against drug-susceptible Moraxella catarrhalis 2 after 20 hrs by agar dilution method; settings: Moraxella catarrhalis, 20 h; read-out: MIC; procedure, shortened: as §1
Streptococcus pneumoniae [3] = test: Antimicrobial activity against drug-susceptible Streptococcus pneumoniae 3 after 20 hrs by agar dilution method; settings: Streptococcus pneumoniae, 20 h; read-out: MIC; procedure, shortened: as §1
Streptococcus pneumoniae [4] = test: Antimicrobial activity against Streptococcus pneumoniae 5 constitutively expressing ermB/mefA after 20 hrs by agar dilution method; settings: Streptococcus pneumoniae, 20 h; read-out: MIC; procedure, shortened: as §1
Haemophilus influenzae [5] = test: Antimicrobial activity against drug-susceptible Haemophilus influenzae 3 after 20 hrs by agar dilution method; settings: Haemophilus influenzae, 20 h; read-out: MIC; procedure, shortened: as §1
Staphylococcus aureus [6] = test: Antimicrobial activity against Staphylococcus aureus 4 constitutively expressing ermA after 20 hrs by agar dilution method
Procedure, shortened: (§2)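 Agar dilution MIC. S. aureus seed culture was grown in sensitivity test broth. Cell suspension (about 10⁶ CFU/ml) was inoculated onto sensitivity disk agar with 5% horse blood and incubated at 37 °C for 20 h. MIC was the lowest drug concentration that prevented visible growth.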

Haemophilus influenzae [7] = test: Antimicrobial activity against drug-susceptible Haemophilus influenzae 1 after 20 hrs by agar dilution method; settings: Haemophilus influenzae, 20 h; read-out: MIC; procedure, shortened: as §1
Streptococcus pneumoniae [8] = test: Antimicrobial activity against drug-susceptible Streptococcus pneumoniae 2 after 20 hrs by agar dilution method; settings: Streptococcus pneumoniae, 20 h; read-out: MIC; procedure, shortened: as §1
Streptococcus pyogenes [9] = test: Antimicrobial activity against drug-susceptible Streptococcus pyogenes 1 after 20 hrs by agar dilution method; settings: Streptococcus pyogenes, 20 h; read-out: MIC; procedure, shortened: as §1
Streptococcus pneumoniae [10] = test: Antimicrobial activity against Streptococcus pneumoniae 4 constitutively expressing ermB after 20 hrs by agar dilution method; settings: Streptococcus pneumoniae, 20 h; read-out: MIC; procedure, shortened: as §1
Staphylococcus aureus [11] = test: Antimicrobial activity against Staphylococcus aureus 5 expressing inducible ermB after 20 hrs by agar dilution method; settings: Staphylococcus aureus, 20 h; read-out: MIC; procedure, shortened: as §2
Moraxella catarrhalis [12] = test: Antimicrobial activity against drug-susceptible Moraxella catarrhalis 1 after 20 hrs by agar dilution method; settings: Moraxella catarrhalis, 20 h; read-out: MIC; procedure, shortened: as §1
Staphylococcus aureus [13] = test: Antimicrobial activity against drug-susceptible Staphylococcus aureus 3 after 20 hrs by agar dilution method; settings: Staphylococcus aureus, 20 h; read-out: MIC; procedure, shortened: as §2
Haemophilus influenzae [14] = test: Antimicrobial activity against drug-susceptible Haemophilus influenzae 4 after 20 hrs by agar dilution method; settings: Haemophilus influenzae, 20 h; read-out: MIC; procedure, shortened: as §1
Streptococcus pneumoniae [15] = test: Antimicrobial activity against Streptococcus pneumoniae 10 expressing mefA after 20 hrs by agar dilution method; settings: Streptococcus pneumoniae, 20 h; read-out: MIC; procedure, shortened: as §1
Staphylococcus aureus [16] = test: Antimicrobial activity against drug-susceptible Staphylococcus aureus 2 after 20 hrs by agar dilution method; settings: Staphylococcus aureus, 20 h; read-out: MIC; procedure, shortened: as §2
Streptococcus pneumoniae [17] = test: Antimicrobial activity against Streptococcus pneumoniae 8 expressing inducible ermB after 20 hrs by agar dilution method; settings: Streptococcus pneumoniae, 20 h; read-out: MIC; procedure, shortened: as §1
Staphylococcus aureus [18] = test: Antimicrobial activity against Staphylococcus aureus 6 expressing inducible ermB after 20 hrs by agar dilution method; procedure, shortened: as §2
Streptococcus pyogenes [19] = test: Antimicrobial activity against Streptococcus pyogenes 3 expressing mefA after 20 hrs by agar dilution method; settings: Streptococcus pyogenes, 20 h; read-out: MIC; procedure, shortened: as §1
Streptococcus pneumoniae [20] = test: Antimicrobial activity against drug-susceptible Streptococcus pneumoniae DP1 Type1 after 20 hrs by agar dilution method; settings: Streptococcus pneumoniae, 20 h; read-out: MIC; procedure, shortened: as §1
Staphylococcus aureus [21] = test: Antimicrobial activity against drug-susceptible Staphylococcus aureus 209P JC-1 after 20 hrs by agar dilution method; settings: Staphylococcus aureus, 209P, 20 h; read-out: MIC; procedure, shortened: as §2
Streptococcus pneumoniae [22] = test: Antimicrobial activity against Streptococcus pneumoniae 9 expressing mefA after 20 hrs by agar dilution method; settings: Streptococcus pneumoniae, 20 h; read-out: MIC; procedure, shortened: as §1
Streptococcus pneumoniae [23] = test: Antimicrobial activity against Streptococcus pneumoniae 6 constitutively expressing ermB after 20 hrs by agar dilution method; settings: Streptococcus pneumoniae, 20 h; read-out: MIC; procedure, shortened: as §1
Streptococcus pneumoniae [24] = test: Antimicrobial activity against Streptococcus pneumoniae 7 expressing inducible ermB after 20 hrs by agar dilution method; settings: Streptococcus pneumoniae, 20 h; read-out: MIC; procedure, shortened: as §1
Streptococcus pyogenes [25] = test: Antimicrobial activity against Streptococcus pyogenes 2 constitutively expressing ermB after 20 hrs by agar dilution method; procedure, shortened: as §1

SMILES | MIC (Haemophilus influenzae [1]) | MIC (Moraxella catarrhalis [2]) | MIC (Streptococcus pneumoniae [3]) | MIC (Streptococcus pneumoniae [4]) | MIC (Haemophilus influenzae [5]) | MIC (Staphylococcus aureus [6]) | MIC (Haemophilus influenzae [7]) | MIC (Streptococcus pneumoniae [8]) | MIC (Streptococcus pyogenes [9]) | MIC (Streptococcus pneumoniae [10]) | MIC (Staphylococcus aureus [11]) | MIC (Moraxella catarrhalis [12]) | MIC (Staphylococcus aureus [13]) | MIC (Haemophilus influenzae [14]) | MIC (Streptococcus pneumoniae [15]) | MIC (Staphylococcus aureus [16]) | MIC (Streptococcus pneumoniae [17]) | MIC (Staphylococcus aureus [18]) | MIC (Streptococcus pyogenes [19]) | MIC (Streptococcus pneumoniae [20]) | also measured
CCOC(=O)[C@H]1[C@H](C)O[C@@H](O[C@H]2[C@H](N(C)C)[C@@H](O)[C@H](O[C@H]3[C@@H](CC=O)C[C@@H](C)[C@@H](O)CN(C)CCC[C@H](C/C=C/c4ccnc5ccccc45)OC(=O)C[C@@H](OC(=O)CC)[C@@H]3OC)O[C@@H]2C)C[C@@]1(C)O | 2 mg/L (≈ 2.03 µM) | 1 mg/L (≈ 1.01 µM) | 0.015 mg/L (≈ 0.0152 µM) | > 128 mg/L | 8 mg/L (≈ 8.11 µM) | > 128 mg/L | 32 mg/L (≈ 32.4 µM) | 0.06 mg/L (≈ 0.0608 µM) | 0.13 mg/L (≈ 0.132 µM) | > 128 mg/L | 0.25 mg/L (≈ 0.253 µM) | 1 mg/L (≈ 1.01 µM) | 0.25 mg/L (≈ 0.253 µM) | 8 mg/L (≈ 8.11 µM) | 0.06 mg/L (≈ 0.0608 µM) | 1 mg/L (≈ 1.01 µM) | 4 mg/L (≈ 4.06 µM) | 0.5 mg/L (≈ 0.507 µM) | 0.5 mg/L (≈ 0.507 µM) | 0.03 mg/L (≈ 0.0304 µM) | MIC (Staphylococcus aureus [21]): 0.25 mg/L (≈ 0.253 µM); MIC (Streptococcus pneumoniae [22]): 0.06 mg/L (≈ 0.0608 µM); MIC (Streptococcus pneumoniae [23]): > 128 mg/L; MIC (Streptococcus pneumoniae [24]): 8 mg/L (≈ 8.11 µM); MIC (Streptococcus pyogenes [25]): > 128 mg/L
CCOC(=O)[C@H]1[C@H](C)O[C@@H](O[C@H]2[C@H](N(C)C)[C@@H](O)[C@H](O[C@H]3[C@@H](CC=O)C[C@@H](C)[C@@H](O)CN(C)CC(/C=C/Cc4cncc5ccccc45)CCOC(=O)C[C@@H](OC(=O)CC)[C@@H]3OC)O[C@@H]2C)C[C@@]1(C)O (stereo not given in full) | 2 mg/L (≈ 2.03 µM) | 1 mg/L (≈ 1.01 µM) | 0.015 mg/L (≈ 0.0152 µM) | 128 mg/L (≈ 130 µM) | 8 mg/L (≈ 8.11 µM) | > 128 mg/L | 32 mg/L (≈ 32.4 µM) | 0.03 mg/L (≈ 0.0304 µM) | 0.03 mg/L (≈ 0.0304 µM) | 128 mg/L (≈ 130 µM) | 0.13 mg/L (≈ 0.132 µM) | 1 mg/L (≈ 1.01 µM) | 0.13 mg/L (≈ 0.132 µM) | 8 mg/L (≈ 8.11 µM) | 0.03 mg/L (≈ 0.0304 µM) | 0.5 mg/L (≈ 0.507 µM) | 8 mg/L (≈ 8.11 µM) | 0.25 mg/L (≈ 0.253 µM) | 0.25 mg/L (≈ 0.253 µM) | 0.015 mg/L (≈ 0.0152 µM) | MIC (Staphylococcus aureus [21]): 0.25 mg/L (≈ 0.253 µM); MIC (Streptococcus pneumoniae [22]): 0.015 mg/L (≈ 0.0152 µM); MIC (Streptococcus pneumoniae [23]): 128 mg/L (≈ 130 µM); MIC (Streptococcus pneumoniae [24]): 8 mg/L (≈ 8.11 µM); MIC (Streptococcus pyogenes [25]): > 128 mg/L
CCOC(=O)[C@H]1[C@H](C)O[C@@H](O[C@H]2[C@H](N(C)C)[C@@H](O)[C@H](O[C@H]3[C@@H](CC=O)C[C@@H](C)[C@@H](O)CN(C)CCC[C@H](C/C=C/c4cnc5ccccc5c4)OC(=O)C[C@@H](OC(=O)CC)[C@@H]3OC)O[C@@H]2C)C[C@@]1(C)O | 2 mg/L (≈ 2.03 µM) | 1 mg/L (≈ 1.01 µM) | 0.03 mg/L (≈ 0.0304 µM) | 128 mg/L (≈ 130 µM) | 8 mg/L (≈ 8.11 µM) | > 128 mg/L | 32 mg/L (≈ 32.4 µM) | 0.03 mg/L (≈ 0.0304 µM) | 0.06 mg/L (≈ 0.0608 µM) | 128 mg/L (≈ 130 µM) | 0.25 mg/L (≈ 0.253 µM) | 1 mg/L (≈ 1.01 µM) | 0.25 mg/L (≈ 0.253 µM) | 8 mg/L (≈ 8.11 µM) | 0.03 mg/L (≈ 0.0304 µM) | 1 mg/L (≈ 1.01 µM) | 8 mg/L (≈ 8.11 µM) | 0.5 mg/L (≈ 0.507 µM) | 0.5 mg/L (≈ 0.507 µM) | 0.015 mg/L (≈ 0.0152 µM) | MIC (Staphylococcus aureus [21]): 0.5 mg/L (≈ 0.507 µM); MIC (Streptococcus pneumoniae [22]): 0.06 mg/L (≈ 0.0608 µM); MIC (Streptococcus pneumoniae [23]): 128 mg/L (≈ 130 µM); MIC (Streptococcus pneumoniae [24]): 8 mg/L (≈ 8.11 µM); MIC (Streptococcus pyogenes [25]): > 128 mg/L
